PTEN del growth – growth suppression of PTEN-null HCT116, primary screen, cell-based, CellTiter-Glo; HCT116 PTEN-null viability, 60 h; active compounds read low; viability, % at 10 µM; 140,000 compounds, 1.2% hits; AID 827, 2007;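 active means viability at or below a set limit, 4 SD under the median of all tested compounds, cut at about 3.7% in these data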;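 further: PTEN knockout HCT116 line with beta catenin targeted HCT116 as companion control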
Lmaj promast – Leishmania major promastigote growth inhibition, primary screen; Leishmania major promastigotes, resazurin fluorescence viability; inhibition, % at 10 µM; 200,000 compounds, 9% hits; AID 1063, 2008; in the data active means inhibition above about 50%;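 further: promastigotes grown with compound for 44 hours at 28 °C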
bCat KO growth – primary screen for growth suppressors in beta-catenin knockout HCT116 cells (colon tumor, human); HCT116 beta-catenin knockout viability, CellTiter-Glo, 60 h; active compounds read low; viability, % at 10 µM; 140,000 compounds, 1.5% hits;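 active means viability at or under a set limit, the compound median less 4 SD, cut at about 6% in these data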;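 further: 0% = Hyamine 1622 control at 20 µM and 100% = untreated cell control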
PMI act – activators of human PMI, primary screen, biochemical, fluorescence intensity, near-Km mannose 6-phosphate. purified human PMI, coupled resazurin fluorescence, 20 min; active compounds read high; 1 = vehicle control, 0 substrate-free wells. activation factor at 20 µM. 190,000 compounds, 0.005% hits;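 active means activation factor of 2 or more at 20 µM, relative to plate controls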
Target sequence (P34949 whole entry, looked up): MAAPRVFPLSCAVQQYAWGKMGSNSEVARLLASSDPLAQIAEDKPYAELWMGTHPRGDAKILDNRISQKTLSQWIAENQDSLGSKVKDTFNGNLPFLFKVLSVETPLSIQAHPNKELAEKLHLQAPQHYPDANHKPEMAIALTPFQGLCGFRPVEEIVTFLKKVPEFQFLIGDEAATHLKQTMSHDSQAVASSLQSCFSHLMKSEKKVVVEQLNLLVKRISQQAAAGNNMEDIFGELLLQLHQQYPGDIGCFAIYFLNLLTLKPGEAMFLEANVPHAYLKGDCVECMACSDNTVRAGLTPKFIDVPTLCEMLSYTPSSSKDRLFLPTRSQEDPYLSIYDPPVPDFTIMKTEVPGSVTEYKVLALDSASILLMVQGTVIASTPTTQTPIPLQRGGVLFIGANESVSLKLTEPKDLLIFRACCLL
PMI act hi M6P – human PMI activators, high substrate, primary screen, biochemical, fluorescence intensity, near-saturating mannose 6-phosphate. Mannose-6-phosphate isomerase (Homo sapiens), P34949. coupled PMI enzyme assay, resazurin fluorescence, 20 min; active compounds read high; 1 = untreated enzyme, 0 = substrate-free blank. activation factor at 20 µM. 190,000 compounds, 0.34% hits. AID 1216, 2008;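 active means activation factor of 2 or more at 20 µM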
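Material: human phosphomannose isomerase with PGI, G6PDH, diaphorase coupling enzymes / Reagent: Man-6-P substrate 1.0 mM / Dosing: single compound dose of 20 µM, 1% DMSO final / Incubation: enzyme reaction with compound 20 min at room temperature / Signal: resorufin fluorescence (Ex 544/Em 590 nm) from resazurin via diaphorase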
* marks the source's active call; other numbers are inactive results; nt = no result given. Hits are enriched below; roughly 9.6% of the tested compounds scored in any of these assays.

SMILES	PTEN del growth	Lmaj promast	bCat KO growth	PMI act	PMI act hi M6P
Cc1cc(N)ccc1N1CCCC1	91	58*	88	0.6	0.7
Cc1onc(-c2ccccc2)c1C(=O)NC(=S)NNC(=O)c1ccc(O)cc1	21	0	25	1.1	1.1
Cc1ccc(-c2cc(-c3n[nH]c(=S)n3C)c3ccccc3n2)cc1	nt	5	nt	1	1
Cc1ccc(C(=O)c2c(NC(=O)CSc3nnc(N)s3)sc3c2CCCC3)cc1	79	76*	80	0.8	0.6
O=C(CNS(=O)(=O)c1c(Cl)cccc1Cl)OCc1csc(-c2ccccc2)n1	96	57*	94	0.9	0.9
Cc1ccc(/C=C2/SC(=O)NC2=S)o1	nt	5	nt	1.5	1.5
CCOC(=O)C1(CCOc2ccccc2)CCN(Cc2cc(OC)c3c(c2)OCO3)CC1	nt	84*	nt	0.9	0.9
Cc1ccc(NC(=S)NC(=O)/C=C/c2ccco2)c(O)c1	nt	-16	nt	1	0.9
N#CCCN(C(=O)CCl)c1cccc(Cl)c1	nt	51*	nt	1.1	1
Cc1ccc(C(O)(c2ccccc2)c2ccccc2C(C)N(C)C)c(C)c1 (configuration not stated)	1.8*	100*	3.5*	1.1	1.1
CCCOc1ccc(C(=O)NCC(c2ccco2)N(C)C)cc1OC (configuration not stated)	91	-4	88	0.9	1
CCOc1cc(/C=C2\SC(=Nc3ccccc3)N(c3ccccc3)C2=O)ccc1OCC(=O)O	97	-11	100	1	0.9
COC(=O)c1c(NC(=O)CSc2nc3ccccc3c(=O)n2-c2ccccc2)sc(C)c1C	54	99*	57	0.9	0.9
OC(COCc1cccs1)CN1CCN(c2ccccc2Cl)CC1 (configuration not stated)	90	2	92	0.9	0.9
COc1ccc(CNc2ccc3c(c2)ncn3-c2ccccc2OC)cc1	56	100*	66	0.8	0.9
O=C(Oc1cccc2cccnc12)c1cccc([N+](=O)[O-])c1	nt	34	nt	0.8	0.6
COc1cccc(-c2cc3nc4c(c(NCC(C)(C)CN(C)C)n3n2)CCCC4)c1	nt	77*	nt	nt	nt
Cc1nc2ccc(NC(=O)c3ccc(S(=O)(=O)N(C)c4ccccc4)cc3)cc2s1	40	99*	35	0.8	0.8
CC(C)c1ccc(N(CC(=O)Nc2ccc(S(=O)(=O)N3CCOCC3)cc2)S(C)(=O)=O)cc1	84	90*	96	0.9	1
Cc1ccc2c(Cl)cc(Cl)c(OCC(=O)Nc3cccc(S(N)(=O)=O)c3)c2n1	92	71*	84	1	0.8
CCOC(=O)c1sc(NC(=O)CCN2CCN(C)CC2)c(C(=O)OCC)c1C	nt	100*	nt	nt	nt
CCOC(=O)CNC(=O)N1CCCC(CNS(=O)(=O)Cc2ccccc2)C1 (configuration not stated)	nt	-3	nt	1	1
COc1ccc(C2C(C#N)=C3NC(=O)c4c(sc5c4CCCCC5)N3C3=C2C(=O)CC(C)(C)C3)cc1 (configuration not stated)	19	88*	20	1	0.9
CCOc1ccccc1NC(=O)c1c(NC(=O)CCC(=O)O)sc2c1CCCCC2	nt	-7	nt	1.6	2.1*
CCOC(=O)/C=C/C(=O)Nc1cccc([N+](=O)[O-])c1	105	0	91	1.3	1.8
SMILES	PTEN del growth	Lmaj promast	bCat KO growth	PMI act	PMI act hi M6P
Cc1nn(Cc2ccccc2)c2sc(C(=O)N3CCN(Cc4ccc5c(c4)OCO5)CC3)cc12	80	75*	89	0.8	0.8
CC1=NN(c2ccc(S(=O)(=O)O)cc2Cl)C(=O)C1	nt	8	nt	1.4	2*
N=c1c2c(ncn1Cc1ccco1)Oc1ccc3ccccc3c1C2c1ccccc1 (configuration not stated)	5	96*	9	1.1	1.1
O=C(Nc1ccccc1)c1ccc(S(=O)(=O)N2CCCCC2)cc1	96	2	87	1.1	1.1
Cc1cccc(NC(=S)NC2CC3CCC(C2)N3Cc2ccco2)c1C (configuration not stated)	72	90*	52	1	1
COC(=O)c1cc(C(=O)OC)n(Cc2ccc(F)cc2)c1C	nt	0	nt	0.9	1
NC(=S)N/N=C/c1ccccc1	91	-3	98	0.9	1
CCC(C)N1C(=O)S/C(=C/c2ccc3c(c2)n(C)c(=O)n3C)C1=O (configuration not stated)	nt	47	nt	0.9	0.9
CCC(=O)N1CCN(c2ccc(NC(=S)NC(=O)c3cccc([N+](=O)[O-])c3)cc2)CC1	91	-4	89	1	1
C=CCn1c(=O)/c(=C/c2ccc(F)cc2)s/c1=C(\C#N)c1nnc2n1CCCCC2	52	61*	57	1	1
COC(=O)C(C)N(C(=O)c1ccc(Cl)cc1)c1c(C)cccc1C (configuration not stated)	75	87*	81	1.1	1.1
O=C1CCC([N+](=O)[O-])C(c2ccc(Cl)c([N+](=O)[O-])c2)N1 (configuration not stated)	nt	6	nt	1	1
COc1ccc(OC)c(-c2cc(C(=O)Nc3c(C)nn(Cc4ccccc4)c3C)no2)c1	62	37	73	0.9	1
Cc1ccc(C(=O)CC(=O)c2cccc(F)c2)c(O)c1	40	97*	49	1.1	1.2
COc1ccc(N2C(=O)CC(Sc3nnnn3-c3ccc(F)cc3)C2=O)cc1 (configuration not stated)	nt	-3	nt	0.9	1
Nc1c(Cl)ncnc1N/N=C/c1ccnc2ccccc12	97	-1	96	1.5	1.5
N/C(=N\OC(=O)COc1ccc2ccccc2c1)c1cccnc1	68	-3	78	0.8	0.8
O=S(=O)(c1ccc(S(=O)(=O)N2CCN(Cc3ccccc3)CC2)cc1)N1CCOCC1	100	-1	90	1	1
CN1[C@@H]2CC[C@H]1CC(OC(=O)C(CO)c1ccccc1)C2 (some centres not stated)	100	-6	94	1	1
CCCn1c2c(c(O)c(C(=O)NC)c1=O)CCCC2	92	-5	95	1	1
COc1ccc(/C=N/NC(=O)c2nc(-c3ccccc3)n(-c3ccccc3)n2)cc1	90	44	91	0.8	1
COc1cc(/C=C2\SC(=S)NC2=O)ccc1OS(=O)(=O)c1ccccc1	78	63*	79	0.7	0.8
Cc1ccc2c(c1)cc(CN(Cc1ccc3c(c1)OCO3)S(=O)(=O)c1ccccc1)c1nnnn12	99	99*	81	0.9	0.8
Cc1cc(C)c(C)c(OCCOCCN2CCN(C)CC2)c1	96	-2	91	1.2	1.2

Source: PubChem BioAssay (several laboratories)
